The results in this text go back to ChEMBL document CHEMBL3124845, “Synthesis, neuronal activity and mechanisms of action of halogenated enaminones” (Eur J Med Chem, 2014).

The source made the active and inactive calls. The calls are words filed in the database; no cut-off is given here.

System in one assay: not listed separately
As to the kind of experiment: Anticonvulsant activity in Sprague-Dawley rat hippocampus CA1 pyramidal neurons assessed as suppression of action potential firing frequency at 10 uM by voltage-clamp electrophysiology relative to control. Conditions: in the assay text read “current-clamp” for “voltage-clamp”. Type of assay: functional, Pyramidal neuron.
For the compound `CCOC(=O)C1C(=O)C=C(Nc2ccc(Br)cc2Br)CC1C` (stereo not drawn), the Activity was 76.3%.
Take `COC(=O)C1C(=O)C=C(Nc2ccc(Br)cc2Br)CC1c1ccccc1` (stereo not drawn): the Activity amounted to 39.2%.

The next assay has as its system Pyramidal neuron. The assay can be described thus: Anticonvulsant activity in Sprague-Dawley rat hippocampus CA1 pyramidal neurons assessed as suppression of EPSC amplitude at 10 uM at -60mV holding potential measured 15 to 20 mins post compound washout by voltage-clamp electrophysiology. The assay is classed as functional, cell-based.
Settings: not given
Put shortly:
(§1)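 Coronal hippocampal slices ([…]) from halothane-anaesthetised male Sprague-Dawley rats (100–150 g), submerged in carbogenated aCSF at 29–31 C, 2–3 mL/min. Blind whole-cell patch of CA1 pyramidal cells with K-gluconate pipette solution (pH 7.3); voltage clamp near rest (60 mV). EPSCs evoked by afferent stimulation; two responses 30 s apart averaged; compound at […].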
Take `CCOC(=O)C1C(=O)C=C(Nc2ccc(Br)cc2Br)CC1C` (stereo not drawn): the outcome was Active.
Still for that read-out and setting: the result for `COC(=O)C1C(=O)C=C(Nc2ccc(Br)cc2Br)CC1c1ccccc1` (stereo not drawn) reads “Active”.

System in a further assay: not listed separately
The assay can be described thus: Anticonvulsant activity in Sprague-Dawley rat hippocampus CA1 pyramidal neurons assessed as suppression of EPSC amplitude at 10 uM at -60mV holding potential by voltage-clamp electrophysiology relative to control. The assay is classed as functional, Pyramidal neuron.
Settings: not given
An outline of the steps:
as §1
For the compound `CCOC(=O)C1C(=O)C=C(Nc2ccc(Br)cc2Br)CC1C` (stereo not drawn), the Activity is 47.5%.
As to `COC(=O)C1C(=O)C=C(Nc2ccc(Br)cc2Br)CC1c1ccccc1` (stereo not drawn), the Activity is given as 31.2%.

System in another assay: not listed separately
As to the kind of experiment: Anticonvulsant activity in Sprague-Dawley rat hippocampus CA1 pyramidal neurons assessed as suppression of EPSC amplitude at 10 uM by voltage-clamp electrophysiology in presence of GABA transaminase inhibitor vigabatrin. Type of assay: functional, Pyramidal neuron.
Settings: not given
Regarding `CCOC(=O)C1C(=O)C=C(Nc2ccc(Br)cc2Br)CC1C` (stereo not drawn), the Activity is given as 3.9%.
The same measure, in the same setting: the figure for `COC(=O)C1C(=O)C=C(Nc2ccc(Br)cc2Br)CC1c1ccccc1` (stereo not drawn) is 40%.

System in another assay: not listed separately
As to the kind of experiment: Anticonvulsant activity in Sprague-Dawley rat hippocampus CA1 pyramidal neurons assessed as suppression of EPSC amplitude at 10 uM by voltage-clamp electrophysiology in presence of GABA-B receptor antagonist CGP55845. The assay is classed as functional, Pyramidal neuron.
Settings: not given
In the case of `CCOC(=O)C1C(=O)C=C(Nc2ccc(Br)cc2Br)CC1C` (stereo not drawn), the Activity is reported as 16.6%.
Still for that read-out and setting: the figure for `COC(=O)C1C(=O)C=C(Nc2ccc(Br)cc2Br)CC1c1ccccc1` (stereo not drawn) is 16.6%.

Another assay deals with Hippocampus. The assay can be described thus: Anticonvulsant activity in Sprague-Dawley rat hippocampus assessed as inhibition of population spike amplitude at 10 uM preincubated for 6 mins followed by compound washout measured after 10 mins by […]. The assay is classed as functional.
Settings: not given
Put shortly: (§2)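 Extracellular recording of population spikes in coronal hippocampal slices from male Sprague-Dawley rats (100–150 g), aCSF 29–31 C. Spike amplitude measured from the positive peak to the negative tip; readings taken in control, 6 min into compound and 10 min after washout. Concentration-response run up to […]; mean and standard error.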
For `CCOC(=O)C1C(=O)C=C(Nc2ccc(Br)cc2Br)CC1C` (stereo not drawn), the inhibition at 10 µM is -34.7%.
As to `CCOC(=O)C1C(=O)C=C(Nc2ccc(Cl)cc2Cl)CC1C` (stereo not drawn), the inhibition at 10 µM is -24.6%.
As for `O=C1C=C(Nc2ccc(Br)cc2Br)CCC1`, the inhibition at 10 µM was -23.7%.
In the case of `COC(=O)C1C(=O)C=C(Nc2ccc(Br)cc2Br)CC1c1ccccc1` (stereo not drawn), the inhibition at 10 µM is -72.2%.
As for `CCOC(=O)C1CCC(Nc2ccc(Br)cc2Br)=CC1=O` (stereo not drawn), the inhibition at 10 µM amounted to 35%.
For `CC1(C)CCC(Nc2ccc(Br)cc2Br)=CC1=O`, the inhibition at 10 µM is -18.2%.
Take `CCOC(=O)C1C(=O)C=C(Nc2ccc(I)cc2I)CC1c1ccccc1` (stereo not drawn): the inhibition at 10 µM is 4%.
Same read-out and setting: the figure for `COC(=O)C1C(=O)C=C(Nc2ccc(I)cc2I)CC1c1ccccc1` (stereo not drawn) is 8.5%.
Consider `COC(=O)C1C(=O)C=C(Nc2ccc(Br)cc2Br)CC1C` (stereo not drawn), for which the inhibition at 10 µM was -25%.
In the case of `CC1CC(=O)C=C(Nc2ccc(Br)cc2Br)C1` (stereo not drawn), the inhibition at 10 µM is 8%.

The subject of another assay is Hippocampus. The assay can be described thus: Anticonvulsant activity in Sprague-Dawley rat hippocampus assessed as inhibition of population spike amplitude preincubated for 6 mins followed by compound washout measured after 10 mins by […]. The assay is classed as functional, tissue-based.
Settings: not given
Put shortly: as §2
For the compound `CCOC(=O)C1C(=O)C=C(Nc2ccc(Br)cc2Br)CC1C` (stereo not drawn), the EC50 was found to be 1.9 µM and the inhibition result was “Dose-dependent effect”.
`CCOC(=O)C1C(=O)C=C(Nc2ccc(Cl)cc2Cl)CC1C` (stereo not drawn): the concentration for a half-maximal effect (EC50) was 10 µM.
For `COC(=O)C1C(=O)C=C(Nc2ccc(Br)cc2Br)CC1c1ccccc1` (stereo not drawn), the EC50 came out at 2.1 µM and the inhibition result was “Dose-dependent effect”.

A further assay deals with Hippocampus. The assay can be described thus: Anticonvulsant activity in Sprague-Dawley rat hippocampus assessed as inhibition of population spike amplitude at >= 100 uM preincubated for 6 mins followed by compound washout measured after 10 mins by […].
Settings: not given
Type of assay: functional, tissue-based. An outline of the steps:
as §2
Turning to `CCOC(=O)C1C(=O)C=C(Nc2ccc(Br)cc2Br)CC1C` (stereo not drawn), the inhibition entry is “inactive”.
As to `CCOC(=O)C1C(=O)C=C(Nc2ccc(Cl)cc2Cl)CC1C` (stereo not drawn), the inhibition entry was “inactive”.
With `O=C1C=C(Nc2ccc(Br)cc2Br)CCC1`, the inhibition result is “inactive”.
With `COC(=O)C1C(=O)C=C(Nc2ccc(Br)cc2Br)CC1c1ccccc1` (stereo not drawn), the inhibition result is “inactive”.
Turning to `CCOC(=O)C1CCC(Nc2ccc(Br)cc2Br)=CC1=O` (stereo not drawn), the inhibition result was “inactive”.
`CC1(C)CCC(Nc2ccc(Br)cc2Br)=CC1=O`: the inhibition result is “inactive”.
`CCOC(=O)C1C(=O)C=C(Nc2ccc(I)cc2I)CC1c1ccccc1` (stereo not drawn): the inhibition result was “inactive”.
On the same count and under the same terms, the result for `COC(=O)C1C(=O)C=C(Nc2ccc(I)cc2I)CC1c1ccccc1` (stereo not drawn) reads “inactive”.
On to `COC(=O)C1C(=O)C=C(Nc2ccc(Br)cc2Br)CC1C` (stereo not drawn), for which the inhibition result was “inactive”.
Regarding `CC1CC(=O)C=C(Nc2ccc(Br)cc2Br)C1` (stereo not drawn), the inhibition entry is “inactive”.

The test system of another assay is Mus musculus. The assay can be described thus: Anticonvulsant activity in CF1 mouse at <100 mg/kg, ip after 30 mins. The assay is classed as functional, organism-based.
Settings: not given
An outline of the steps: (§3)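 Male CF1 mice; compound dissolved or suspended in 30% polyethylene glycol 400, given intraperitoneally at 30, 100 and 300 mg/kg. Protection scored in maximal electroshock and subcutaneous pentylenetetrazole seizure tests, with rotorod for neurotoxicity, read at 30 min and 4 h after dosing.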
With `CCOC(=O)C1C(=O)C=C(Nc2ccc(Br)cc2Br)CC1C` (stereo not drawn), the outcome was Active.
Take `COC(=O)C1C(=O)C=C(Nc2ccc(Br)cc2Br)CC1c1ccccc1` (stereo not drawn): the outcome was Active.

Another assay deals with Mus musculus. As to the kind of experiment: Anticonvulsant activity in CF1 mouse at 100 to 300 mg/kg, ip after 30 mins. The assay is classed as functional, organism-based.
Settings: not given
Put shortly:
as §3
For the compound `COC(=O)C1C(=O)C=C(Nc2ccc(Br)cc2Br)CC1C` (stereo not drawn), the result was Active.
